# Measured values reported in ChEMBL document CHEMBL4725346, “Syntheses and Evaluation of New Bisacridine Derivatives for Dual Binding of G-Quadruplex and i-Motif in Regulating Oncogene c-myc Expression” (J Med Chem, 2020).
# Calls of active or inactive are those of the source. No cut-off for these calls is given here.
# Tests used:
# Quadruplex DNA [1] = assay: Binding affinity to 5'-biotin labeled c-myc promoter G-quadruplex DNA Pu27 (unknown origin) by surface plasmon resonance method; format: nucleic-acid assay
# Procedure, shortened: (§1)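 SPR: 5'-biotin DNA diluted to 1 μM and captured (1000 RU) on a sensor chip, with a blank cell as reference. Running buffers: Py33 in 20 mM MES pH 5.8, 100 mM KCl, 0.05% Tween-20; Pu27 and duplex in 50 mM Tris-HCl pH 7.4, 100 mM KCl. Six ligand concentrations serially diluted from DMSO stock. Association 260 s, dissociation 300 s at 25 °C; NaOH regeneration; blank sensorgrams subtracted.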
# SiHa [2] = assay: Induction of apoptosis in human SiHa cells assessed as early apoptotic cells at 1.2 uM after 24 hrs by annexin V/FITC-propidium iodide staining-based flow cytometric method ( Rvb = 0.3%); format: functional
# SiHa [3] = assay: Induction of cell cycle arrest in human SiHa cells assessed as accumulation of cells at G2/M phase at 0.60 uM after 24 hrs by propidium iodide staining based flow cytometry (reference value: 29.71%); format: functional; settings: dose 0.6 µM
# CA46 [4] = assay: Induction of apoptosis in human CA46 cells at 0.6 to 2.4 uM after 24 hrs by propidium iodide staining based flow cytometry; format: functional, cell-based; settings: dose microM 0.6-2.4, time 24.0 hrs
# Quadruplex DNA [5] = assay: Binding affinity to c-myc promoter G-quadruplex/i-motif in human SiHa cells assessed as reduction in c-myc mRNA level at 5 uM incubated for 24 hrs by qRT-PCR analysis; format: cell-based; parameters: scale not given: the % may be the effect or the level left
# SiHa [6] = assay: Antiproliferative activity against human SiHa cells after 48 hrs by MTT assay; format: functional, cell-based
# Procedure, shortened: (§2)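 Cells seeded at 5.0×10^3 per well, pre-incubated 12 h at 37 °C, 5% CO2, then exposed to compounds for 48 h; DMSO-only control. MTT (2.5 mg/mL) added for 4 h, formazan dissolved in DMSO, absorbance at 570 nm. Each dose tested in triplicate; IC50 from percentage survival relative to negative control.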
# dsDNA = assay: Binding affinity to 5'-biotin labeled duplex DNA (unknown origin) by surface plasmon resonance method; format: nucleic-acid assay; procedure, shortened: as §1
# CA46 [7] = assay: Induction of cell cycle arrest in human CA46 cells assessed as accumulation of cells at G2/M phase at 0.15 to 0.6 uM after 24 hrs by propidium iodide staining based flow cytometry; format: functional; settings: dose microM 0.15-0.6, time 24.0 hrs
# Quadruplex DNA [8] = assay: Binding affinity to c-myc promoter G-quadruplex/i-motif in human CA46 cells assessed as reduction in c-myc mRNA transcription at 0.16 to 2.5 uM incubated for 24 hrs; format: cell-based; settings: dose microM 0.16-2.5, time 24.0 hrs
# [9] = Stabilization of 5'-FAM/3'-TAMRA labeled c-myc promoter i-motif DNA FPy33T (unknown origin) assessed as change in melting temperature at 1 uM by FRET assay (reference value: 53.2 degreeC)
# Procedure, shortened: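 FRET melting of dual FAM/TAMRA-labelled FPy33T annealed in 1× BPES (30 mM potassium phosphate, 1 mM EDTA, 100 mM KCl), pH 5.5. Final 0.2 µM DNA with or without ligand. Excitation 470 nm, emission 530 nm, read every 1 °C over 37–99 °C. ΔTm taken against DNA alone.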
# SiHa [10] = assay: Induction of cell cycle arrest in human SiHa cells assessed as accumulation of cells at G0/G1 phase at 0.60 uM after 24 hrs by propidium iodide staining based flow cytometry (reference value: 42.28%); format: functional; settings: dose 0.6 µM
# [11] = Stabilization of c-myc promoter i-motif DNA Py33 (unknown origin) by 1H NMR spectra analysis
# Procedure, shortened: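 1D ¹H NMR titration with water suppression at 25 °C on a 600 MHz spectrometer. DNA at 0.5 mM in 10% D₂O/90% H₂O: Pu27 in 10 mM Tris-HCl pH 7.4, Py33 in 1× BPES pH 6.4. Annealed at 95 °C for 5 min before titration; ligand stock in d₆-DMSO.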
# Quadruplex DNA [12] = assay: Binding affinity to c-myc promoter G-quadruplex/i-motif in human SiHa cells assessed as reduction in c-myc expression at 1.25 uM incubated for 24 hrs by Western blot analysis; format: cell-based; parameters: scale not given: the % may be the effect or the level left
# Procedure, shortened: (§3)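 SiHa cells treated 24 h at 0, 0.625, 1.25 and 2.5 μM, then lysed in buffer with 1 mM PMSF. Protein measured by BCA, equal loads run on 8% gel and blotted to PVDF. Probed with anti-c-MYC and anti-β-actin (loading control), HRP anti-rabbit secondary, chemiluminescence read-out.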
# Quadruplex DNA [13] = assay: Stabilization of c-myc promoter G-quadruplex DNA Pu27 (unknown origin) assessed as effect on melting temperature at 5 uM by CD spectroscopy; format: nucleic-acid assay
# Procedure, shortened: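 CD melting: Pu27 diluted to 1 µM in 10 mM Tris-HCl, 5 mM KCl, pH 7.4, with or without ligand. Annealed at 95 °C for 5 min, slowly cooled, then heated at 1 °C/min while monitoring 260 nm. Tm obtained by curve fitting.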
# A-375 = assay: Antiproliferative activity against human A-375 cells after 48 hrs by MTT assay; format: functional, cell-based; settings: A-375, 48 h; procedure, shortened: as §2
# SiHa [14] = assay: Induction of apoptosis in human SiHa cells assessed as decrease in caspase-9 level incubated for 24 hrs by Western blot analysis; format: functional, cell-based; settings: dose microM 0.6-2.4, time 24.0 hrs
# Quadruplex DNA [15] = assay: Binding affinity to c-myc promoter G-quadruplex DNA Pu27 (unknown origin) at 50 uM by isothermal titration calorimetry; format: nucleic-acid assay
# Procedure, shortened: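 ITC at 20 °C on degassed solutions. Cell held preformed DNA ([…]). Syringe held ligand in the same buffer (50 μM for Pu27, 20 μM for Py33). 28 injections of 10 μL at 4 min intervals. Heats of dilution from ligand-into-buffer runs subtracted before model fitting.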
# Raji = assay: Induction of cell cycle arrest in human Raji cells assessed as accumulation of cells at G2/M phase at 0.15 to 0.6 uM after 24 hrs by propidium iodide staining based flow cytometry; format: functional; settings: dose microM 0.15-0.6, time 24.0 hrs
# SiHa [16] = assay: Inhibition of c-myc transcription in human SiHa cells harboring c-myc deleted promoter G-quadruplex/i-motif (unknown origin) assessed as decrease in ratio of renilla/firefly luciferase activity at 0.025 to 0.1 uM after 48 hrs by dual-luciferase reporter assay; format: functional, cell-based; settings: dose microM 0.025-0.1, time 48.0 hrs
# Procedure, shortened: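 Psicheck2 plasmid carrying deleted c-myc promoter (lacking NHE III₁ G/C-rich sequence), 200 ng, lipofected into SiHa cells. Compound added 8 h post-transfection, cells kept 48 h at 37 °C, washed with ice-cold PBS, then Renilla/Firefly luciferase activity ratio measured with a dual-luciferase kit.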
# HeLa = assay: Antiproliferative activity against human Hela cells after 48 hrs by MTT assay; format: functional, cell-based; procedure, shortened: as §2
# Quadruplex DNA [17] = assay: Binding affinity to c-myc promoter G-quadruplex/i-motif in human SiHa cells assessed as reduction in c-myc expression incubated for 24 hrs by Western blot analysis; format: cell-based; procedure, shortened: as §3
# [18] = Stabilization of c-myc promoter i-motif DNA Py33 (unknown origin) assessed as decrease in positive peak intensity at pH 5.5 measured at 288 nanometer by CD spectroscopy
# Procedure, shortened: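 Py33 at 1 µM in 1× BPES pH 5.5 (pH 6.8 random-coil reference), with or without ligand. Annealed at 95 °C for 5 min, cooled, kept at 4 °C overnight. CD spectra in a 4 mm cuvette over 230–350 nm, three scans averaged, buffer-corrected; peaks followed at 288 and 260 nm.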
structure (smiles),measurement,setting,value
Cc1ccc2nc3ccc(C)cc3c(NCCCNCCNCCCNc3c4cc(C)ccc4nc4ccc(C)cc34)c2c1,Kd,Quadruplex DNA [1],7700 nM
same,Activity,SiHa [2],43.2%
same,Activity,SiHa [3],56.91%
same,Activity,CA46 [4],inactive
same,Activity,Quadruplex DNA [5],< 92.7%
same,IC50,SiHa [6],1220 nM
same,Kd,dsDNA,18500 nM
same,Activity,CA46 [7],inactive
same,Activity,Quadruplex DNA [8],inactive
same,ΔTm,[9],11 °C
same,Activity,SiHa [10],16.87%
same,Activity,[11],Active
same,Activity,Quadruplex DNA [12],< 39.8%
same,Activity,Quadruplex DNA [13],Active
same,IC50,A-375,280 nM
same,Activity,SiHa [14],Dose-dependent effect
same,Kd,Quadruplex DNA [15],810 nM
same,Activity,Raji,Active
same,Activity,SiHa [16],inactive
same,IC50,HeLa,450 nM
same,Activity,Quadruplex DNA [17],Dose-dependent effect
same,Activity,[18],Active
